Series [1] deals with T1, Multidrug efflux pump subunit AcrB (Escherichia coli (strain K12)) (UniProt P31224).
T1 sequence (whole entry): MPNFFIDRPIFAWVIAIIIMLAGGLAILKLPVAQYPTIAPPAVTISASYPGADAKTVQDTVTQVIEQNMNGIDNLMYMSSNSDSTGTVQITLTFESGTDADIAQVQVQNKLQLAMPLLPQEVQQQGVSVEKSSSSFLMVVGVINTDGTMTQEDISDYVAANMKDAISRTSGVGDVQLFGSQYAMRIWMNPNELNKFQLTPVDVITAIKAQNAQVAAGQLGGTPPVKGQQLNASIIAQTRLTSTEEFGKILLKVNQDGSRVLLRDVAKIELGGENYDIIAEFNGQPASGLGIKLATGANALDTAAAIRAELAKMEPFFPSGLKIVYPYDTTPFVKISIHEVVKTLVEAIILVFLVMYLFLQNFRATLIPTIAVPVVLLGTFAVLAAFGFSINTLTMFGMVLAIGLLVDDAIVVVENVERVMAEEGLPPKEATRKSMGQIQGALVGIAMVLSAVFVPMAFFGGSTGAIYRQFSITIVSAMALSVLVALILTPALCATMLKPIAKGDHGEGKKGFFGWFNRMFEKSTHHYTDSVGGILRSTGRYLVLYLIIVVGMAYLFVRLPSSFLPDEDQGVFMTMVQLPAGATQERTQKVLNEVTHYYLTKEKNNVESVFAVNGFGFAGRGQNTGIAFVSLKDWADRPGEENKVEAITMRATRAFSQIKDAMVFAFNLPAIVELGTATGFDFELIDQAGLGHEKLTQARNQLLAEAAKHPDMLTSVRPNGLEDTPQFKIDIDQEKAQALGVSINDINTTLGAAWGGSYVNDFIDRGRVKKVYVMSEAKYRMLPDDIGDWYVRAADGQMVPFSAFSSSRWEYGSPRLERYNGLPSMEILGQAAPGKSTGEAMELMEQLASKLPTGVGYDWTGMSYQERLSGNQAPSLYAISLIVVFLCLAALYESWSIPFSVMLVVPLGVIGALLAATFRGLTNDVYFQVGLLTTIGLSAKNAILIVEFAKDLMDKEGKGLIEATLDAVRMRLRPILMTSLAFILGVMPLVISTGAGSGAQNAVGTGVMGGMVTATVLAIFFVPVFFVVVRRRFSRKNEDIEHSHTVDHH
Description: Inhibition of AcrB in multidrug-resistant Escherichia coli BW25113 assessed as potentiation of erythromycin-induced antibacterial activity by measuring erythromycin MIC at 8 ug/ml by checkerboard titration method (reference value: 64 ug/ml). Conditions: dose 8.0 µg/ml.

Series [2] addresses T1, Multidrug efflux pump subunit AcrB (Escherichia coli (strain K12)). Description: Inhibition of AcrB in multidrug-resistant Escherichia coli BW25113 assessed as potentiation of chloramphenicol-induced antibacterial activity by measuring chloramphenicol MIC at 8 ug/ml by checkerboard titration method (reference value: 8 ug/ml). The conditions noted are these: dose 8.0 µg/ml.

Series [3] has the same target. Kind of series: Inhibition of AcrB in multidrug-resistant Escherichia coli BW25113 assessed as potentiation of chloramphenicol-induced antibacterial activity by measuring chloramphenicol MIC at 16 ug/ml by checkerboard titration method (reference value: 8 ug/ml). The conditions noted are these: dose 16.0 µg/ml.
Series [4] has the same target. Description: Inhibition of AcrB in multidrug-resistant Escherichia coli BW25113 assessed as potentiation of chloramphenicol-induced antibacterial activity by measuring chloramphenicol MIC at 32 ug/ml by checkerboard titration method (reference value: 8 ug/ml). Conditions: dose 32.0 µg/ml.
The target is the same in series [5]. Description: Inhibition of AcrB in multidrug-resistant Escherichia coli BW25113 assessed as potentiation of chloramphenicol-induced antibacterial activity by measuring chloramphenicol MIC at 128 ug/ml by checkerboard titration method (reference value: 8 ug/ml). The conditions noted are these: dose 128.0 µg/ml.
Series [6] has the same target. Kind of series: Inhibition of AcrB in multidrug-resistant Escherichia coli BW25113 assessed as potentiation of erythromycin-induced antibacterial activity by measuring erythromycin MIC at 16 ug/ml by checkerboard titration method (reference value: 64 ug/ml). The conditions noted are these: dose 16.0 µg/ml.
Series [7] shares this target. Description: Inhibition of AcrB in multidrug-resistant Escherichia coli BW25113 assessed as potentiation of tetraphenylphosphonium-induced antibacterial activity by measuring tetraphenylphosphonium MIC at 8 ug/ml by checkerboard titration method (reference value: 1024 ug/ml). Conditions: dose 8.0 µg/ml.
Series [8] has the same target. Kind of series: Inhibition of AcrB in multidrug-resistant Escherichia coli BW25113 assessed as potentiation of tetraphenylphosphonium-induced antibacterial activity by measuring tetraphenylphosphonium MIC at 16 ug/ml by checkerboard titration method (reference value: 1024 ug/ml). Conditions: dose 16.0 µg/ml.
The target is the same in series [9]. Description: Inhibition of AcrB in multidrug-resistant Escherichia coli BW25113 assessed as potentiation of tetraphenylphosphonium-induced antibacterial activity by measuring tetraphenylphosphonium MIC at 64 ug/ml by checkerboard titration method (reference value: 1024 ug/ml). The conditions noted are these: dose 64.0 µg/ml.
The target is the same in series [10]. Description: Inhibition of AcrB in multidrug-resistant Escherichia coli BW25113 assessed as potentiation of tetraphenylphosphonium-induced antibacterial activity by measuring tetraphenylphosphonium MIC at 128 ug/ml by checkerboard titration method (reference value: 1024 ug/ml). Conditions: dose 128.0 µg/ml.
Series [11] has the same target. Description: Inhibition of AcrB in multidrug-resistant Escherichia coli BW25113 assessed as potentiation of levofloxacin-induced antibacterial activity by measuring levofloxacin MIC at 16 ug/ml by checkerboard titration method (reference value: 0.06 ug/ml). Conditions: dose 16.0 µg/ml.
Series [12] concerns Cell membrane. Description: Induction of outer membrane permeabilization in wild type Escherichia coli BW25113 assessed as increase in nitrocefin hydrolysis at 128 ug/ml in presence of CCCP by spectroscopic analysis. Conditions: dose 128 µg/ml. The method, boiled down: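 Intact E. coli were treated with 10 μM CCCP to block nitrocefin efflux, then given compound, nothing, or polymyxin B as permeabilizer control. Nitrocefin was added, and hydrolysis by periplasmic β-lactamase was followed as the rise in absorbance at 490 nm. Duplicate experiments were run on different days.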

Series [13] addresses T1, Multidrug efflux pump subunit AcrB (Escherichia coli (strain K12)). Conditions: Escherichia coli BW25113; dose 8.0 µg/ml.
For series [14] the target is unchanged. Conditions: Escherichia coli BW25113; dose 32.0 µg/ml.
For series [15] the target is unchanged. The conditions noted are these: Escherichia coli BW25113; dose 128.0 µg/ml.
Series [16] shares this target. Description: Inhibition of AcrB in Escherichia coli BW25113 assessed as reduction in glucose-induced nile red efflux at 100 uM preincubated for 15 mins followed by nile red addition and incubated for 3 hrs in shaker in presence of CCCP by fluorimetric analysis. Conditions: time 3.25 hrs. In outline: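 Wild-type and AcrB-deleted cells were preloaded with Nile Red, with or without compound. Fluorescence was recorded, and efflux was triggered at 100 s with 0.2% glucose. Traces were compared with the deletion-strain level. Triplicate experiments used different cell batches.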

Values after ≈ are worked out from the molar mass of the structure shown. Active and inactive are the calls of the source. The calls are words filed in the database; no cut-off is given here.

9 molecules from ChEMBL document CHEMBL4732114, “Design and structural optimization of novel 2H-benzo[h]chromene derivatives that target AcrB and reverse bacterial multidrug resistance” (Eur J Med Chem, 2021) can be followed below.

For the molecule `CC1(C)CCc2c(C(=O)N3CCOCC3)cc3c(OCc4ccc(C(F)(F)F)cc4)cccc3c2O1`, the MIC in [1] amounted to 64 µg/mL; in series [2], 8 µg/mL; in [3] it was 8 µg/mL; in series [4], 8 µg/mL; in [5], 4 µg/mL; in series [6] it was 64 µg/mL. Moreover, the MIC came out at 512 µg/mL in series [7]; 512 µg/mL in series [8]; 512 µg/mL in series [9]; 256 µg/mL in [10]; 0.06 µg/mL in series [11]; 16 µg/mL (≈ 32 µM) in series [13]. In addition, the MIC in series [14] and in [15] was 16 µg/mL (≈ 32 µM) each time. Also, the Activity result in series [12] is reported as “Not Active”.

For `Cc1ccccc1COc1cccc2c3c(c(-c4nnco4)cc12)CCC(C)(C)O3`, the MIC turned out to be 64 µg/mL in series [1]; 8 µg/mL in series [2]; 8 µg/mL in series [3]; 8 µg/mL in [4]; 8 µg/mL in series [5]; 64 µg/mL in [6]. Further, the MIC in series [7] was determined as 512 µg/mL; in series [8], 512 µg/mL; in series [9], 512 µg/mL; in series [10], 256 µg/mL; in series [11] it was 0.06 µg/mL; in [13], 16 µg/mL (≈ 40 µM). In addition, the MIC in series [14] and in series [15] was 16 µg/mL (≈ 40 µM) each time. Besides, the inhibition entry in [16] was “Active”.

`CC1(C)CC(=O)c2ccc(OCC(=O)Nc3ccc(C#N)c(C(F)(F)F)c3)cc2O1`: the MIC in series [1] worked out at 64 µg/mL; in [2], 8 µg/mL; in [3], 8 µg/mL; in series [4], 8 µg/mL; in series [6] it was 64 µg/mL; in series [7] it was 1020 µg/mL. Also, the MIC in [8] turned out to be 1020 µg/mL; in series [9], 256 µg/mL; in series [11] it was 0.06 µg/mL; in series [13], 16 µg/mL (≈ 38.2 µM); in series [14] it was 16 µg/mL (≈ 38.2 µM); in series [15] it was 16 µg/mL (≈ 38.2 µM).

As to `CNC(=O)c1ccc(COc2cccc3c4c(c(Cn5cnnn5)cc23)CCC(C)(C)O4)cc1`, the MIC was 64 µg/mL in series [1]; 8 µg/mL in [2]; 8 µg/mL in [3]; 8 µg/mL in series [4]; 4 µg/mL in series [5]; 64 µg/mL in [6]. The MIC in [7] was 1020 µg/mL; in [8] it was 1020 µg/mL; in series [9] it was 1020 µg/mL; in series [10], 1020 µg/mL; in series [11], 0.06 µg/mL; in series [13], 16 µg/mL (≈ 35 µM). Moreover, the MIC in series [14] and in series [15] was 16 µg/mL (≈ 35 µM) each time.

Consider `CC1(C)CCc2c(-c3nnco3)cc3c(OCc4ccc(C#N)cc4)cccc3c2O1`, for which the MIC in series [1] was determined as 64 µg/mL; in series [2], 8 µg/mL; in [3], 4 µg/mL; in [4], 4 µg/mL; in series [5], 2 µg/mL; in series [6], 64 µg/mL. The MIC in series [7] was 1020 µg/mL; in [8], 1020 µg/mL; in series [9], 512 µg/mL; in [10], 512 µg/mL; in series [11] it was 0.06 µg/mL; in series [13], 16 µg/mL (≈ 38.9 µM). For the same molecule, the MIC in series [14] and in series [15] was 16 µg/mL (≈ 38.9 µM) each time. For the same molecule, the Activity result in [12] is given as “Not Active”.

`COc1cccc(COc2cccc3c4c(c(C(=O)N5CCOCC5)cc23)CCC(C)(C)O4)c1`: the MIC in [1] turned out to be 64 µg/mL; in series [2] it was 4 µg/mL; in series [3] it was 4 µg/mL; in series [4], 4 µg/mL; in series [5] it was 2 µg/mL; in series [6] it was 64 µg/mL. In addition, the MIC in series [7] is 512 µg/mL; in [8] it was 512 µg/mL; in series [9], 256 µg/mL; in [10], 128 µg/mL; in [11], 0.06 µg/mL; in series [13] it was 16 µg/mL (≈ 34.7 µM). For the same molecule, the MIC in series [14] and in series [15] was 16 µg/mL (≈ 34.7 µM) throughout. Further, in [12], the Activity result is “Not Active”.

On to `C=CC(=O)Nc1ccc(COc2cccc3c4c(c(Cn5cnnn5)cc23)CCC(C)(C)O4)cc1`, for which the MIC was 64 µg/mL in series [1]; 8 µg/mL in series [2]; 8 µg/mL in series [3]; 4 µg/mL in [4]; 4 µg/mL in [5]; 64 µg/mL in series [6]. Moreover, the MIC worked out at 1020 µg/mL in series [7]; 1020 µg/mL in [8]; 1020 µg/mL in series [9]; 1020 µg/mL in [10]; 0.06 µg/mL in [11]; 16 µg/mL (≈ 34.1 µM) in [13]. In addition, the MIC in series [14] and in series [15] was 16 µg/mL (≈ 34.1 µM) each time.

In the case of `COc1cccc(COc2cccc3c4c(c(-c5nnco5)cc23)CCC(C)(C)O4)c1`, the MIC is 64 µg/mL in series [1]; 8 µg/mL in series [2]; 8 µg/mL in [3]; 8 µg/mL in series [4]; 8 µg/mL in series [5]; 64 µg/mL in series [6]. The MIC came to 1020 µg/mL in [7]; 1020 µg/mL in [8]; 512 µg/mL in series [9]; 512 µg/mL in series [10]; 0.06 µg/mL in series [11]; 16 µg/mL (≈ 38.4 µM) in series [13]. The MIC in [14] and in series [15] was 16 µg/mL (≈ 38.4 µM) in each case. In addition, in series [12], the Activity result is listed as “Not Active”.

As for `CC1(C)CC(=O)c2ccc(OCCNC3CCCC3)cc2O1`, the MIC in series [1] is 64 µg/mL; in series [2] it was 8 µg/mL; in series [3], 8 µg/mL; in series [4], 8 µg/mL; in series [5], 8 µg/mL; in series [6], 64 µg/mL. Besides, the MIC was 512 µg/mL in series [7]; 512 µg/mL in series [8]; 512 µg/mL in series [9]; 512 µg/mL in series [10]; 0.06 µg/mL in [11]; 16 µg/mL (≈ 52.7 µM) in series [13]. Besides, the MIC in series [14] and in series [15] was 16 µg/mL (≈ 52.7 µM) in each case. The Activity entry in series [12] is listed as “Not Active”.
